Columns and labels:
[1] = tested on: Leishmania donovani; assay: Antileishmanial activity against Leishmania donovani MHOM/ET/ 67/HU3 amastigote infected in CD1 mouse peritoneal exudate macrophages assessed as parasite growth inhibition after 5 days by Giemsa staining; type: functional, organism-based; conditions: MHOM/ET/ 67/HU3, 120 h
In short: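 Macrophages from starch-induced peritoneal exudate, harvested after 24 h, held 24 h in RPMI 1640 + 10% HIFCS at 37°C, 5% CO2. Infected with hamster-spleen-derived amastigotes at 5 parasites:1 macrophage, then 24 h later drug applied for 5 days, overlay renewed day 3. Top concentration 30 µg/mL, quadruplicates. Methanol fixation, microscopic scoring. IC50 by sigmoidal regression, mean of at least three determinations.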

[2] = tested on: Plasmodium falciparum; assay: Antimalarial activity against chloroquine-susceptible Plasmodium falciparum 3D7 assessed as inhibition of parasite growth after 48 hrs by [3H]hypoxanthine reuptake assay; type: functional, organism-based
In short: (§1)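 Synchronised ring-stage cultures at 1% parasitemia, 5% hematocrit, in RPMI 1640 at 37°C, 5% CO2; top final test concentration 30 µg/mL. After 24 h, (3H)-hypoxanthine (0.2 µCi/well) was added, followed by a further 48 h incubation. Plates were freeze/thawed and harvested, and uptake was counted by scintillation. IC50 came from sigmoidal regression as the mean of at least three determinations.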

[3] = tested on: Plasmodium falciparum; assay: Antimalarial activity against chloroquine-resistant Plasmodium falciparum K1 assessed as inhibition of parasite growth after 48 hrs by [3H]hypoxanthine reuptake assay; type: functional, organism-based; in short: as §1
[4] = tested on: KB; assay: Cytotoxicity against human KB cells after 72 hrs by Alamar blue assay; type: cell-based
In short: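 Monolayers grown in RPMI 1640 + 10% heat-inactivated FCS at 37°C, 5% CO2. After 72 h compound exposure, Alamar Blue added and incubated a further 2-4 h. Fluorescence read at 530/580 nm, cut-off 550 nm. Podophyllotoxin served as positive control. IC50 is the concentration killing 50% of cells.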

SMILES	IC50 [1] [nM]	IC50 [2] [nM]	IC50 [3] [nM]	IC50 [4] [nM]
CCN(CC)Cc1cc(Nc2ccnc3cc(Cl)ccc23)ccc1O	1400	2.15	8.61	90000
CCN(CCN/C(=N/C(=O)c1ccccc1)Oc1ccccc1)Cc1cc(Nc2ccnc3cc(Cl)ccc23)ccc1O	2860	6.73	10.1	10200
CCN(CCNC(=O)OC(C)(C)C)Cc1cc(Nc2ccnc3cc(Cl)ccc23)ccc1O	8770	2.12	2.12	8810
CCN(CCNC(=N)c1ccccc1)Cc1cc(Nc2ccnc3cc(Cl)ccc23)ccc1O	7100	48.4	290	5340
Oc1ccc(Nc2ccnc3cc(Cl)ccc23)cc1CN1CCN(c2ncccn2)CC1	7210	–	–	8030
CCN(CCNC(=O)[C@H](C)N)Cc1cc(Nc2ccnc3cc(Cl)ccc23)ccc1O	5150	12.2	14100	10400
CCN(CCNC(=S)Nc1ccccc1)Cc1cc(Nc2ccnc3cc(Cl)ccc23)ccc1O	2050	1.63	6.5	8460
Oc1ccc(Nc2ccnc3cc(Cl)ccc23)cc1CN1CCN(c2nc3ccccc3s2)CC1	12900	14.6	1480	45200
CCN(CCNC(=O)[C@@H](N)[C@@H](C)O)Cc1cc(Nc2ccnc3cc(Cl)ccc23)ccc1O	15300	47	14100	54400
CCN(CCNC(=N)Nc1ccccc1)Cc1cc(Nc2ccnc3cc(Cl)ccc23)ccc1O	11700	126	12100	9030
CCOC(=O)N1CCN(Cc2cc(Nc3ccnc4cc(Cl)ccc34)ccc2O)CC1	14900	5.28	7.04	11400
CCN(CCNC(=O)Nc1ccccc1)Cc1cc(Nc2ccnc3cc(Cl)ccc23)ccc1O	1830	8.22	238	5330
Oc1ccc(Nc2ccnc3cc(Cl)ccc23)cc1CN1CCN(c2nccs2)CC1	17700	0.67	0.42	5020
CCN(CCN)Cc1cc(Nc2ccnc3cc(Cl)ccc23)ccc1O	5650	5.47	5.47	25600
Oc1ccc(Nc2ccnc3cc(Cl)ccc23)cc1CN1CCN(c2nc3ccccc3o2)CC1	14600	1.68	387	8020
CCN(CCNC(=O)[C@@H](N)CC(C)C)Cc1cc(Nc2ccnc3cc(Cl)ccc23)ccc1O	4690	22.6	14300	22300
OCc1cc(Nc2ccnc3cc(Cl)ccc23)ccc1O	> 89000	712	1420	198000
Oc1ccc(Nc2ccnc3cc(Cl)ccc23)cc1CCl	> 83500	695	557	25600
Oc1ccc(Nc2ccnc3cc(Cl)ccc23)cc1CN1CCN(c2ccccn2)CC1	6710	0.323	1.4	16100
Oc1ccc(Nc2ccnc3cc(Cl)ccc23)cc1CN1CCN(c2ccccc2)CC1	9680	3.52	1.8	8630
Oc1ccc(Nc2ccnc3cc(Cl)ccc23)cc1CN1CCN(c2nc3ccccc3[nH]2)CC1	1870	3.08	1.54	2440
Oc1ccc(Nc2ccnc3cc(Cl)ccc23)cc1CN1CCN(c2cccs2)CC1	9140	2.22	–	50400
Oc1ccc(Nc2ccnc3cc(Cl)ccc23)cc1CN1CCNCC1	2290	18.8	225	11800
C[C@H]1[C@H](OC(=O)CCC(=O)O)O[C@@H]2O[C@@]3(C)CC[C@H]4[C@H](C)CC[C@@H]1[C@@]24OO3 [ARTESUNATE]	–	–	2.46	–
